Assay [1] addresses T1, AIRE-PHD1 Glu298Ala (Homo sapiens, UniProt O43918, E298A).
T1 sequence (O43918 293-354 E298A): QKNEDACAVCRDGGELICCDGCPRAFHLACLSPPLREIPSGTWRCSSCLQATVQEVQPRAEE
Nature of the assay: Isothermal titration calorimetry. As to conditions: AIRE-PHD1 Glu298Ala mutant, ITC 23°C, pH 7.2. The assay is classed as binding. In outline:
(§1)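 Recombinant AIRE-PHD1 (Gln293–Glu354) point mutants, made by overlap-extension PCR and mass-verified by MALDI, at 40–85 μM in 20 mM phosphate, 150 mM NaCl, 2 mM β-mercaptoethanol, 50 μM ZnCl2, pH 7.2. Synthetic H3 1–10 peptides (0.54–2.5 mM) were injected 28–57 times at 15 min spacing, 23°C, stirring 307 rpm. Heats were corrected for dilution and fitted to a one-site model by nonlinear least squares. Run in duplicate.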
A general note: ITC needs no label: the signal is the heat of the interaction.

Assay [2] concerns the target T2, AIRE-PHD1 Asp304Ala (Homo sapiens, UniProt O43918, D304A).
T2 sequence (O43918 293-354 D304A): T1 sequence (O43918 293-354 E298A) with A6E, D12A
Nature of the assay: Isothermal titration calorimetry. As to conditions: AIRE-PHD1 Asp304Ala mutant, ITC 23°C, pH 7.2. The assay is classed as binding. Summed up: as §1

Assay [3] deals with T3, AIRE-PHD1 Glu307Ala (Homo sapiens, UniProt O43918, E307A).
T3 sequence (O43918 293-354 E307A): T1 sequence (O43918 293-354 E298A) with A6E, E15A
The assay is described as follows: Isothermal titration calorimetry. The conditions noted are these: AIRE-PHD1 Glu307Ala mutant, ITC 23°C, pH 7.2. In kind it is binding. In outline:
as §1

In assay [4] the target is T4, AIRE-PHD1 wild type (Homo sapiens, UniProt O43918).
T4 sequence (O43918 293-354): T1 sequence (O43918 293-354 E298A) with A6E
As to conditions: AIRE-PHD1 wt, ITC; previous experiments; ref [22]; cited from earlier work.

The target of assay [5] is T4, AIRE-PHD1 wild type. The assay is described as follows: Isothermal titration calorimetry. The assay is classed as binding. The conditions noted are these: for ΔG / −TΔS: AIRE-PHD1 wt, ITC 23°C, pH 7.2, duplicate, ND = not detectable.
Assay [6] has as its target T4, AIRE-PHD1 wild type. Nature of the assay: Tryptophan fluorescence titration. In kind it is binding.
The subject of another assay is GST-AIRE-PHD1. Nature of the assay: Peptide pull-down / in vitro binding assays. More on the design: species or system human. As to conditions: in vitro: fluorescence titrations, ITC and peptide pull-down assays.
For assay [7], the target named is first PHD finger of autoimmune regulator (AIRE-PHD1), wild type (human) (UniProt O43918). Nature of the assay: other fluorescence titration.
Assay [8] has the same target. The assay is described as follows: ITC.
Assay [9] concerns the target T5, first PHD finger of autoimmune regulator (AIRE-PHD1), wild type (human, UniProt O43918 293-354).
T5 sequence (looked up): T1 sequence (O43918 293-354 E298A) with A6E
Nature of the assay: other fluorescence titration.

The target in assay [10] is T5, first PHD finger of autoimmune …. The assay is described as follows: ITC.
Assay [11] addresses T6, AIRE-PHD1 Glu298Ala (human, UniProt O43918 293-354, Glu298Ala).
T6 sequence (looked up): T1 sequence (O43918 293-354 E298A)
Nature of the assay: other fluorescence titration.

Assay [12] has as its target T7, AIRE-PHD1 Asp304Ala (human, UniProt O43918 293-354, Asp304Ala).
T7 sequence (looked up): T1 sequence (O43918 293-354 E298A) with A6E, D12A
Nature of the assay: other fluorescence titration.

Assay [13] addresses T8, AIRE-PHD1 Glu307Ala (human, UniProt O43918 293-354, Glu307Ala).
T8 sequence (looked up): T1 sequence (O43918 293-354 E298A) with A6E, E15A
Nature of the assay: other fluorescence titration.

Assay [14] concerns the target T6, AIRE-PHD1 Glu298Ala. Nature of the assay: ITC.
In assay [15] the target is T7, AIRE-PHD1 Asp304Ala. Nature of the assay: ITC.
In assay [16] the target is T8, AIRE-PHD1 Glu307Ala. The assay is described as follows: ITC.

We go through eight molecules from publication PMC2685098 (Nucleic Acids Research, 2009).

Changes are numbered by the printed parent chain. Where two headings read alike, the source gives them in different places.

On to `C[C@H](N)C(=O)N[C@@H](CCCNC(=N)N)C(=O)N[C@H](C(=O)N[C@@H](CCCCN)C(=O)N[C@@H](CCC(N)=O)C(=O)N[C@H](C(=O)N[C@@H](C)C(=O)N[C@@H](CCCNC(=N)N)C(=O)N[C@@H](CCCCN)C(=O)N[C@@H](CO)C(=O)O)[C@@H](C)O)[C@@H](C)O` [H3K4me0], for which the ΔG was -5.9 ± 0.1 kcal/mol on AIRE-PHD1 Glu298Ala [1], -5.2 ± 0.4 kcal/mol at AIRE-PHD1 Asp304Ala [2], -5.9 ± 0.1 kcal/mol at AIRE-PHD1 Glu307Ala [3] and -7.1 ± 0.1 kcal/mol at AIRE-PHD1 wild type [4]. Moreover, the ΔH is -7.2 ± 0.1 kcal/mol on AIRE-PHD1 Glu298Ala [1], -5.3 ± 0.4 kcal/mol on AIRE-PHD1 Asp304Ala [2], -6.7 ± 0.1 kcal/mol at AIRE-PHD1 Glu307Ala [3] and -9.3 ± 0.1 kcal/mol on AIRE-PHD1 wild type [4]. The “−TΔS” value at AIRE-PHD1 Glu298Ala [1] is 1.3 ± 0.1 kcal/mol; on AIRE-PHD1 Asp304Ala [2], 0.1 ± 0.4 kcal/mol; on AIRE-PHD1 Glu307Ala [3], 0.7 ± 0.1 kcal/mol; on AIRE-PHD1 wild type [4], 2.2 ± 0.1 kcal/mol.

As to `C[C@H](N)C(=O)N[C@@H](CCCNC(=N)N)C(=O)N[C@H](C(=O)N[C@@H](CCCCN)C(=O)N[C@@H](CCC(N)=O)C(=O)N[C@H](C(=O)N[C@@H](C)C(=O)N[C@@H](C)C(=O)N[C@@H](CCCCN)C(=O)N[C@@H](CO)C(=O)O)[C@@H](C)O)[C@@H](C)O` [H3R8AK4me0], on AIRE-PHD1 wild type [5], the ΔG was -5.8 ± 0.3 kcal/mol and the “−TΔS” value was 1.6 ± 0.3 kcal/mol.

Regarding `C[C@H](N)C(=O)N[C@@H](CCCNC(=N)N)C(=O)N[C@H](C(=O)N[C@@H](CCCCN)C(=O)N[C@@H](CCC(N)=O)C(=O)N[C@H](C(=O)N[C@@H](C)C(=O)N[C@@H](CCCNC(=N)N)C(=O)N[C@@H](CCCCN)C(=O)N[C@@H](COP(=O)(O)O)C(=O)O)[C@@H](C)O)[C@@H](C)O` [H3S10Ph K4me0], on AIRE-PHD1 wild type [6], the Kd amounted to 7.6 ± 1.2 µM. For the same molecule, at AIRE-PHD1 wild type [5], the Kd was determined as 24.7 ± 0.2 µM, the ΔG was -6.3 ± 0.1 kcal/mol and the “−TΔS” value was found to be 3.3 ± 0.1 kcal/mol.

Turning to “H3R2me2asK4me0: H3 1-10 peptide, asymmetric di-methylation of R2”, the “AIRE-PHD1 binding (in words)” value in the assay on GST-AIRE-PHD1 is on record as “strongly reduced AIRE-PHD1 binding”.

“histone H3 peptide (1-10) mono-methylated at R2, H3R2me1K4me0” displayed a Kd in assay [7] of 248 µM. In assay [8], this molecule had a Kd of 199 µM and a dH of -4.6 kcal/mol.

On to “histone H3 peptide (1-10) phosphorylated at S10, H3S10PhK4me0”, for which the figures for the Kd in assay [7] and in assay [8] were 7.6 µM and 24.7 µM, respectively.

In [9], ARTKQTAAKS [mutant histone H3 peptide (1-10) H3R8AK4me0] displayed a Kd of 52.8 ± 4.9 µM. In assay [10], this molecule had a Kd of 55.9 µM and a dH of -7.3 ± 0.3 kcal/mol.

Regarding ARTKQTARKS [non-modified histone H3 tail peptide H3K4me0 (residues 1-10)], the Kd was 28.1 ± 2.1 µM in the assay with AIRE-PHD1 Glu298Ala [11]; 80 µM with AIRE-PHD1 Asp304Ala [12]; 19 ± 2.4 µM in the assay with AIRE-PHD1 Glu307Ala [13]; 43.4 ± 0.5 µM with AIRE-PHD1 Glu298Ala [14]; 123 ± 6.7 µM in the assay with AIRE-PHD1 Asp304Ala [15]; 40.6 ± 0.5 µM with AIRE-PHD1 Glu307Ala [16]. Besides, the figures for the dH in the assay with AIRE-PHD1 Glu298Ala [14], with AIRE-PHD1 Asp304Ala [15] and with AIRE-PHD1 Glu307Ala [16] were -7.2 ± 0.1 kcal/mol, -5.3 ± 0.4 kcal/mol and -6.7 ± 0.1 kcal/mol, respectively.

As usually defined, the Kd is a measure of binding affinity in units of concentration. Low values mean higher affinity, high ones lower affinity.
